Test results published in ChEMBL document CHEMBL3392964, “Design, synthesis, and evaluation of novel imidazo[1,2-a][1,3,5]triazines and their derivatives as focal adhesion kinase inhibitors with antitumor activity” (J Med Chem, 2015).
Calls of active or inactive are those of the source. The rule behind the calls is not given here.

Columns and labels:
[1] = Cell cycle arrest in human HCT116 cells at < 0.5 uM after 24 hrs by propidium iodide staining-based flow cytometry; format: functional; settings: HCT-116
Summary of the method: (§1)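 Cells plated at 10^5 per well, left overnight, then exposed 24 h to compound or vehicle; stained 15 min at 37 °C with propidium iodide/Triton buffer; DNA content by flow cytometry, phase distribution fitted by Dean–Jett–Fox; HCT-116 at 0.3–0.5 μM, U87-MG at 0.3–3 μM; significance by unpaired Student's t test; one representative experiment.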

U-87MG ATCC [2] = assay: Antiinvasive activity in human U87MG cells after 30 mins by boyden chamber assay; format: functional, cell-based
Focal adhesion kinase 1 [3] = target: T1, Focal adhesion kinase 1 (Homo sapiens, UniProt Q05397); assay: Inhibition of FAK phosphorylation at tyrosine 397 in human HCT116 cells after 48 hrs by FACEFAK ELISA; format: cell-based; settings: HCT-116
T1 sequence (Q05397 2-1052 limits assumed): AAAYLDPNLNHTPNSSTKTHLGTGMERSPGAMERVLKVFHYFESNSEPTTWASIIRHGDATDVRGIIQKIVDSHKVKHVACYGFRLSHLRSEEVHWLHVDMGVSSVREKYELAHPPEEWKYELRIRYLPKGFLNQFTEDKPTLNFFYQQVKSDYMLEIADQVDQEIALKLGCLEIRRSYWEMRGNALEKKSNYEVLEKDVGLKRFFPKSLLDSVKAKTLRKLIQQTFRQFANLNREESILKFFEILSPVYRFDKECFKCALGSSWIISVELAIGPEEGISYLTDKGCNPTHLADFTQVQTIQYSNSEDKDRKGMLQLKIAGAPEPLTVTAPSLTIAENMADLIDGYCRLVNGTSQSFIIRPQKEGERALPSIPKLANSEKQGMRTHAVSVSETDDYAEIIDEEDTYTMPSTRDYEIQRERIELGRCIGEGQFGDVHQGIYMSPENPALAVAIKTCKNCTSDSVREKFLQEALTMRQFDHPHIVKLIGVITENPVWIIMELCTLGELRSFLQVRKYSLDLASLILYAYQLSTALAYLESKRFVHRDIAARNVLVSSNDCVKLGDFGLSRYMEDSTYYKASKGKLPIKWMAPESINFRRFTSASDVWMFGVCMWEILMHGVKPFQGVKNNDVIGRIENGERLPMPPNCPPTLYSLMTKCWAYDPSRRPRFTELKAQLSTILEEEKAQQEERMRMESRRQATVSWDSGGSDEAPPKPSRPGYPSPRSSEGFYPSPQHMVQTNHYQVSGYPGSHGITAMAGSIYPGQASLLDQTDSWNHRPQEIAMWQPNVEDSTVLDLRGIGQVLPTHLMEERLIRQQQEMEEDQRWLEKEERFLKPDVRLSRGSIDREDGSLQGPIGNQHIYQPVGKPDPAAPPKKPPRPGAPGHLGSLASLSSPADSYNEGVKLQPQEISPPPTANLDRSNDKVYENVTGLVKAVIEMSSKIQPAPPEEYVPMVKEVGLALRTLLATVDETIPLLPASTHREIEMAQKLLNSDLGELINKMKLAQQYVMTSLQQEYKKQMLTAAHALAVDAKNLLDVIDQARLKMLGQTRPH
Summary of the method: (§2)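 Cells in DMEM with 10% FBS, 3 × 10^3 per well, treated 48 h at 0.1, 1 and 10 μM. Fixed in 4% formaldehyde; antibodies to pTyr397-FAK or total FAK, HRP secondary, read at 450 nm. Crystal violet cell count at 595 nm. Phospho-FAK normalised to total FAK and cell number; fold decrease versus control, triplicate readings, three independent experiments.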

HCT-116 [4] = assay: Induction of apoptosis in human HCT116 cells assessed as necrotic cells at 0.5 uM after 24 hrs by Annexin V-PE/7-AAD staining-based FACS analysis (reference value: 0.885%); format: functional
[5] = (§3) Inhibition of colony formation in human U87MG cells after 2 weeks by crystal violet staining-based assay; format: functional, cell-based, U-87MG ATCC; settings: U-87 MG, 336 h
Summary of the method: (§4)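 Seeding: 250 cells per well for HCT-116, 300 for U87MG, MDA-MB-231 and PC-3; incubated overnight, then exposed to a range of concentrations for 2 weeks. Fixed in 4% paraformaldehyde 30 min at room temperature, stained with 0.1% crystal violet. Colonies over 50 cells counted; colony formation rate calculated; IC50 by nonlinear regression.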

U-87MG ATCC [6] = assay: as §3; format: functional, cell-based; summary of the method: as §4
[7] = (§5) Inhibition of colony formation in human HCT116 cells after 2 weeks by crystal violet staining-based assay; format: functional, cell-based; settings: HCT-116, 336 h; summary of the method: as §4
HCT-116 [8] = assay: as §5; format: functional, cell-based; summary of the method: as §4
HCT-116 [9] = assay: Induction of apoptosis in human HCT116 cells assessed as late apoptotic cells at 0.5 uM after 24 hrs by Annexin V-PE/7-AAD staining-based FACS analysis (reference value: 1.22%); format: functional
[10] = target: Insulin receptor (Homo sapiens) (UniProt P06213); assay: Inhibition of human recombinant IR using poly[Glu:Tyr] as substrate at 1 uM by [gamma-33P]ATP-based assay
Chain of Insulin receptor (Homo sapiens) (P06213 28-758 limits assumed): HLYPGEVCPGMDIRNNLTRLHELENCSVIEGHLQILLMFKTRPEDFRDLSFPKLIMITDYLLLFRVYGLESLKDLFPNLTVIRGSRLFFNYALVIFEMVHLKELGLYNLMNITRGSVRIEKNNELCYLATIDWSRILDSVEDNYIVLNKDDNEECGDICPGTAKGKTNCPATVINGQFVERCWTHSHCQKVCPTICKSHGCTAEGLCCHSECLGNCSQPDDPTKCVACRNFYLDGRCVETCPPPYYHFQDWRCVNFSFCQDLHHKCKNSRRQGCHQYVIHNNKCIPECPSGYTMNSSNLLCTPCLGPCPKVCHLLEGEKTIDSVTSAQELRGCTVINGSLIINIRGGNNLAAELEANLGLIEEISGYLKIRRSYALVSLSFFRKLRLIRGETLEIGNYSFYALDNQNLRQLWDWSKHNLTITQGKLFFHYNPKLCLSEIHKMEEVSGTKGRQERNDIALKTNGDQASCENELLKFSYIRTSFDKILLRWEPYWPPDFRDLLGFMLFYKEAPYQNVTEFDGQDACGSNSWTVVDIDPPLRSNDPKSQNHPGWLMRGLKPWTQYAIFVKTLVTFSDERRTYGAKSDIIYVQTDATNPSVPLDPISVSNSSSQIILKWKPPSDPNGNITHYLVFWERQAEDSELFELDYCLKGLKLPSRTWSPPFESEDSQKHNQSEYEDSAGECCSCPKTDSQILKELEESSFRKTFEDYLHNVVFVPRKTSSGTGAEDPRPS
Chain of Insulin receptor (Homo sapiens) (P06213 763-1382 limits assumed): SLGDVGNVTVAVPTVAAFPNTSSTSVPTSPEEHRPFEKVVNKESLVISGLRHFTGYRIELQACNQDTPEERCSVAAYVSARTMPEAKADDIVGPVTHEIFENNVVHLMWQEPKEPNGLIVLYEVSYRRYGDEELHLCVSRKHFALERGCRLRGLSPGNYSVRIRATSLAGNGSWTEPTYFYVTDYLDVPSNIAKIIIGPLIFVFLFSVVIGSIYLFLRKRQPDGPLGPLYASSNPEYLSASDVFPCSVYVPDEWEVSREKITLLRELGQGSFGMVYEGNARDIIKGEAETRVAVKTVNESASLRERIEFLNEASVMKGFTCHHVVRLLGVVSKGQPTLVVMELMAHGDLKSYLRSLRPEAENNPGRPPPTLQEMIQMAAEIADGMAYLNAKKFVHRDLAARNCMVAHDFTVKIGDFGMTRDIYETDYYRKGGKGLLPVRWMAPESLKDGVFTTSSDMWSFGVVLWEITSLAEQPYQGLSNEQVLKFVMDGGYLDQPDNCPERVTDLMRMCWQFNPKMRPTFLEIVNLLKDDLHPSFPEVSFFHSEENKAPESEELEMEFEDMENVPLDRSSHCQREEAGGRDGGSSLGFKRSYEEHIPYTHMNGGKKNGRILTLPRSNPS
Summary of the method: (§6)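 Radioactive kinase assay with [γ33P]ATP and human recombinant kinase, compound tested at 1 μM.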

[11] = Antiproliferative activity against human U87MG cells after 48 hrs by WST-1 assay; format: functional, cell-based, U-87MG ATCC; settings: U-87 MG
Summary of the method: (§7)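 Exponentially growing cells in DMEM/10% FBS seeded at 5 × 10^3 per well, left overnight, then exposed 48 h to compounds diluted from DMSO; WST-1 added for 2 h, absorbance at 450 nm (reference 620 nm); viability as ratio to DMSO controls; three independent experiments, triplicate points; IC50 by nonlinear regression (log inhibitor vs normalized response, variable slope).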

HCT-116 [12] = assay: Induction of apoptosis in human HCT116 cells assessed as apoptotic cells at 0.5 uM after 24 hrs by Annexin V-PE/7-AAD staining-based FACS analysis relative to control; format: functional
[13] = target: Protein-tyrosine kinase 2-beta (Homo sapiens) (UniProt Q14289); assay: Inhibition of human recombinant Pyk2 using poly[Glu:Tyr] as substrate at 1 uM by [gamma-33P]ATP-based assay; summary of the method: as §6
Chain of Protein-tyrosine kinase 2-beta (Homo sapiens) (Q14289 whole entry, looked up): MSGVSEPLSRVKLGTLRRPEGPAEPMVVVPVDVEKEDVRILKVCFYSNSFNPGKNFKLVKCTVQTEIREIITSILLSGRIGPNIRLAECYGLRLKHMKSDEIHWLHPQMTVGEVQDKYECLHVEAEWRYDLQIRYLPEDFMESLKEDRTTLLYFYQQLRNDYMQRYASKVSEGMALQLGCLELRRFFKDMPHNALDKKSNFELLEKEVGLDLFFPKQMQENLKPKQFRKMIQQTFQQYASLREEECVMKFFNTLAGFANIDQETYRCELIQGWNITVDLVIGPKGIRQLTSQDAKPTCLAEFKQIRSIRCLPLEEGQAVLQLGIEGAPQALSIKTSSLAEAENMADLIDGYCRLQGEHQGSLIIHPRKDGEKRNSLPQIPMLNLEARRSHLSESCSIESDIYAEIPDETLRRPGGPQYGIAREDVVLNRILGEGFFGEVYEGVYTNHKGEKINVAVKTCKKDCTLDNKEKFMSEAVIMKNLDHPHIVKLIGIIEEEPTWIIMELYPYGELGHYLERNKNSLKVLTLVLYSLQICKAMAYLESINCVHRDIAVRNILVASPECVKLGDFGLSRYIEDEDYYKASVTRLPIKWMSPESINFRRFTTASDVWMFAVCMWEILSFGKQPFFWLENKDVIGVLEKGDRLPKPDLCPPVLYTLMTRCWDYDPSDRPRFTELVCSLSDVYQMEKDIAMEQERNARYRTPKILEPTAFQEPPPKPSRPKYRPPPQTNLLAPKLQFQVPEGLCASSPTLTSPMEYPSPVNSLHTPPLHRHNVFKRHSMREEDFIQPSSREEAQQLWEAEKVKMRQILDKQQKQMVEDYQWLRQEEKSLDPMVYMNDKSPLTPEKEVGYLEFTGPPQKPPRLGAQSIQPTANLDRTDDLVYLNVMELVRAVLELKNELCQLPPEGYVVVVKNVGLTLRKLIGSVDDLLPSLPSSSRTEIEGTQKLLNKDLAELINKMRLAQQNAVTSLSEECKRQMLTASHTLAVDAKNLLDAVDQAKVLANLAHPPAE

Focal adhesion kinase 1 [14] = target: T1, Focal adhesion kinase 1; assay: Inhibition of FAK phosphorylation at tyrosine 397 in human MDA-MB-231 cells after 48 hrs by FACEFAK ELISA; format: cell-based; summary of the method: as §2
MDA-MB-231 = assay: Inhibition of colony formation in human MDA-MB-231 cells after 2 weeks by crystal violet staining-based assay; format: functional, cell-based; summary of the method: as §4
HCT-116 [15] = assay: Induction of apoptosis in human HCT116 cells assessed as early apoptotic cells at 0.5 uM after 24 hrs by Annexin V-PE/7-AAD staining-based FACS analysis (reference value: 4.68%); format: functional
[16] = Cell cycle arrest in human HCT116 cells assessed as accumulation at S phase at 0.5 uM after 24 hrs by propidium iodide staining-based flow cytometry (reference value: 17.7%); format: functional; settings: HCT-116; summary of the method: as §1
Focal adhesion kinase 1 [17] = target: T1, Focal adhesion kinase 1; assay: Inhibition of FAK phosphorylation at tyrosine 397 in human U87MG cells after 48 hrs by FACEFAK ELISA; format: cell-based; settings: U-87MG ATCC; summary of the method: as §2
U-87 MG [18] = assay: Induction of apoptosis in human U87MG cells assessed as late apoptotic cells at 3 uM after 24 hrs by Annexin V-PE/7-AAD staining-based FACS analysis (reference value: 1.59%); format: functional, U-87MG ATCC
U-87 MG [19] = assay: Induction of apoptosis in human U87MG cells assessed as early apoptotic cells at 3 uM after 24 hrs by Annexin V-PE/7-AAD staining-based FACS analysis (reference value: 0.691%); format: functional, U-87MG ATCC
[20] = Cell cycle arrest in human U87MG cells assessed as accumulation at G0/G1 phase at 3 uM after 24 hrs by propidium iodide staining-based flow cytometry (reference value: 61.7%); format: functional; settings: U-87MG ATCC; summary of the method: as §1
[21] = Cell cycle arrest in human U87MG cells assessed as accumulation at S phase at 3 uM after 24 hrs by propidium iodide staining-based flow cytometry (reference value: 16%); format: functional; settings: U-87MG ATCC; summary of the method: as §1
[22] = Cell cycle arrest in human HCT116 cells assessed as accumulation at G0/G1 phase at 0.5 uM after 24 hrs by propidium iodide staining-based flow cytometry (reference value: 63.8%); format: functional; settings: HCT-116; summary of the method: as §1
U-87MG ATCC [23] = assay: Antimigratory activity in human U87MG cells after 30 mins by boyden chamber assay; format: functional, cell-based
[24] = Cell cycle arrest in human HCT116 cells assessed as accumulation at G2/M phase at 0.5 uM after 24 hrs by propidium iodide staining-based flow cytometry (reference value: 14.6%); format: functional; settings: HCT-116; summary of the method: as §1
[25] = Antiinvasive activity in human U87MG cells after 24 hrs by matrigel assay; format: functional, U-87MG ATCC
Summary of the method: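 U-87MG pre-exposed 24 h to compound or DMSO in 3% FBS, then 4 × 10^4 cells seeded in upper chamber of impedance-based CIM-16 plate (8 μm pore membrane) coated with Matrigel/collagen; lower chamber 10% FBS; cell index monitored at 37 °C, 5% CO2 for 12 h; slope (1/h) over set interval, DMSO slope set to 100; duplicate wells, repeated twice.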

[26] = Antiproliferative activity against human HCT116 cells after 48 hrs by WST-1 assay; format: functional, cell-based; settings: HCT-116, 48 h; summary of the method: as §7
U-87 MG [27] = assay: Reduction of cell adherence in human U87MG cells at 3 uM after 30 mins by toluidine blue staining-based […]; format: functional, U-87MG ATCC; design: scale not given: the % may be the effect or the level left
Summary of the method: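 U87-MG cells grown in 10% serum, trypsinised, diluted to 100 000 cells/mL in 10% serum medium, then treated 30 min with compound or DMSO. 20 000 cells per well allowed to attach 1 h. Fixed in 4% paraformaldehyde 30 min, stained with 0.1% toluidine blue in 4% PFA 30 min, washed, OD read at 620 nm for attached cells.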

- inhibition (Focal adhesion kinase 1 [3]): Dose-dependent effect
- IC50 [5]: 420 nM
- IC50 [7]: 130 nM
- inhibition [10]: inactive
- inhibition [13]: inactive
- inhibition (Focal adhesion kinase 1 [14]): Dose-dependent effect
- IC50 (MDA-MB-231; MDA-MB-231, 336 h): 140 nM
- inhibition (Focal adhesion kinase 1 [17]): Dose-dependent effect
Structure (SMILES): C=COC(=O)NCc1ccc(Nc2nc(Nc3ccccc3C(=O)NC)n3ccnc3n2)cc1
- Activity [1]: Active
- Activity (U-87MG ATCC [2]): Dose-dependent effect
- Activity (HCT-116 [4]): 7.77%
- inhibition (U-87MG ATCC [6]): Dose-dependent effect
- inhibition (HCT-116 [8]): Dose-dependent effect
- Activity (HCT-116 [9]): 16.1%
- IC50 [11]: 2890 nM
- Activity (HCT-116 [12]): 25.9%
- inhibition (MDA-MB-231): Dose-dependent effect
- Activity (HCT-116 [15]): 13.3%
- Activity [16]: 11.6%
- Activity (U-87 MG [18]): 0.997%
- Activity (U-87 MG [19]): 0.756%
- Activity [20]: 34.3%
- Activity [21]: 5.08%
- Activity [22]: 29.9%
- Activity (U-87MG ATCC [23]): Dose-dependent effect
- Activity [24]: 54.7%
- Activity [25]: 50%
- IC50 [26]: 520 nM
- Activity (U-87 MG [27]): 50%
